According to ChEMBL document CHEMBL1955833, “Wnt inhibition correlates with human embryonic stem cell cardiomyogenesis: a structure-activity relationship study based on inhibitors for the Wnt response” (J Med Chem, 2012):
Values belong to the compound of their own block, whether it stands above or below them. The source made the active and inactive calls. The rule behind the calls is not given here.

Legend:
H9 [1] = test: Cardiogenic activity in human H9 cells after 14 days by MYH6-mCherry reporter gene assay relative to 4-[(1R,2S,6R,7S)-3,5-dioxo-4-azatricyclo[5.2.1.0~2,6~]dec-8-en-4-yl]-N-quinolin-8-ylbenzamide; assay type: functional
In short: (§1)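 hESC embryoid bodies grown to day 4, dissociated to single cells and plated in 384-well format with serial compound dilutions. At day 10 switched to serum-free medium with T3. At day 14 moved to PBS and imaged for red fluorescence. Total area and intensity of the MYH6-mCherry reporter were quantified per well and expressed as percent cardiogenesis, with the reference set to 100% at its maximum.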

[2] = Inhibition of beta-catenin-dependent canonical Wnt3A pathway in human HEK293T cells at 1 uM by luciferase reporter gene assay; assay type: cell-based; details: HEK-293T
In short: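 HEK293T cells transiently co-transfected with Super(8x)TOPflash (TCF-firefly luciferase), TK-Renilla luciferase for normalization, and a Wnt3A-expressing vector to activate the pathway. Compounds tested at a single concentration of 1 μM, alongside untreated and DMSO vehicle controls. Firefly signal normalized to Renilla.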

[3] = Inhibition of beta-catenin-dependent canonical Wnt3 pathway in human HEK293T cells by luciferase reporter gene assay; assay type: cell-based; details: HEK-293T
[4] = Chemical stability in phosphate buffer pH 7.4 at 10 uM after 30 hrs by HPLC analysis; assay type: physicochemical; details: pH 7.4, 30 h
In short: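 Degradation followed by HPLC, and half-life determined where degradation occurred.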

H9 [5] = test: Cardiogenic activity in human H9 cells at < 0.15 uM after 14 days by MYH6-mCherry reporter gene assay relative to 4-[(1R,2S,6R,7S)-3,5-dioxo-4-azatricyclo[5.2.1.0~2,6~]dec-8-en-4-yl]-N-quinolin-8-ylbenzamide; assay type: functional, cell-based; in short: as §1
HEK-293T [6] = test: Inhibition of human recombinant TGFbeta2-induced Smad signaling in HEK293T cells at 0.01 to 5 uM by luciferase reporter gene assay; assay type: cell-based
In short: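 HEK293T cells carrying a SMAD response element reporter were stimulated with human recombinant TGFβ2. Compounds were incubated at 0.01, 0.1, 1 and 5 μM. Percent inhibition of the SMAD response was calculated relative to DMSO vehicle controls.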

HEK-293T [7] = test: Cytotoxicity against human HEK293T cells at 0.2 to 20 uM after 24 hrs by alamar blue assay; assay type: cell-based
Embryonic stem cell = test: Cardiogenic activity in human embryonic stem cells at 50 uM by MYH6 reporter gene assay relative to control; assay type: functional, cell-based

SMILES: O=C(Nc1cccc2cccnc12)c1cccc(N2C(=O)[C@@H]3[C@@H]4CC[C@@H](C4)[C@@H]3C2=O)c1
inhibition [2]: 0%

SMILES: O=C1[C@@H]2[C@@H]3CC[C@@H](C3)[C@@H]2C(=O)N1[C@H]1CC[C@H](C(=O)Nc2cccc3cnccc23)CC1
inhibition [2]: 87%
IC50 [3]: 161 nM

SMILES: CC(=O)c1ccc(NC(=O)c2ccc(N3C(=O)[C@@H]4[C@@H]5CC[C@@H](C5)[C@@H]4C3=O)cc2)cc1
inhibition [2]: 41%

SMILES: O=C(Nc1cccc2cccnc12)c1ccc(N2C(=O)C3C(C2=O)[C@H]2CC[C@@H]3O2)cc1 (some centres not stated)
Activity (H9 [1]): 2%
inhibition [2]: 49%
IC50 [3]: 605 nM

SMILES: COc1ccccc1NC(=O)c1ccc(N2C(=O)[C@@H]3[C@@H]4CC[C@@H](C4)[C@@H]3C2=O)cc1
Activity (H9 [1]): 8%
inhibition [2]: 84%
IC50 [3]: 215 nM

SMILES: O=C(Nc1cccc2cccnc12)c1ccc(N2C(=O)[C@@H]3[C@@H]4CC[C@@H](C4)[C@@H]3C2=O)o1
inhibition [2]: 0%

SMILES: CC(=O)c1ccc(NC(=O)[C@H]2CC[C@H](N3C(=O)[C@@H]4[C@@H]5CC[C@@H](C5)[C@@H]4C3=O)CC2)cn1
Activity (H9 [1]): 3%
inhibition [2]: 56%
IC50 [3]: 590 nM
inhibition (HEK-293T [6]): < 20%

SMILES: O=C1[C@@H]2[C@@H]3CC[C@@H](C3)[C@@H]2C(=O)N1[C@H]1CC[C@H](C(=O)Nc2cccnc2Cl)CC1
Activity (H9 [1]): Dose-dependent effect
Activity (H9 [1]; record 2): 56%
inhibition [2]: 13%
IC50 [3]: 169 nM

SMILES: O=C1[C@@H]2[C@@H]3CC[C@@H](C3)[C@@H]2C(=O)N1[C@H]1CC[C@H](C(=O)Nc2ccccc2O)CC1
inhibition [2]: 76%
IC50 [3]: 484 nM

SMILES: COc1ccc(NC(=O)c2ccc(N3C(=O)[C@@H]4[C@@H]5CC[C@@H](C5)[C@@H]4C3=O)cc2)cc1
inhibition [2]: 50%

SMILES: COc1ccc(/C=C2/SC(=S)N(CCCC(=O)O)C2=O)cc1OC
Activity (HEK-293T [7]): Non-toxic
Activity (Embryonic stem cell): Active
IC50 [3]: 728 nM

SMILES: N#Cc1ccc(NC(=O)c2ccc(N3C(=O)[C@@H]4[C@@H]5CC[C@@H](C5)[C@@H]4C3=O)cc2)cc1
Activity (H9 [1]): 1%
inhibition [2]: 70%
IC50 [3]: 317 nM

SMILES: CCOc1ccccc1NC(=O)[C@H]1CC[C@H](N2C(=O)[C@@H]3[C@@H]4CC[C@@H](C4)[C@@H]3C2=O)CC1
inhibition [2]: 78%
IC50 [3]: 190 nM

SMILES: O=C(Nc1cccc2cccnc12)c1ccc(N2C(=O)[C@@H]3[C@H]4CC[C@H](CC4)[C@@H]3C2=O)cc1
Activity (H9 [1]): 2%
inhibition [2]: 87%
IC50 [3]: 314 nM

SMILES: O=C(Nc1ccccc1O)c1ccc(N2C(=O)[C@@H]3[C@@H]4CC[C@@H](C4)[C@@H]3C2=O)cc1
inhibition [2]: 33%

SMILES: O=C1[C@@H]2[C@@H]3CC[C@@H](C3)[C@@H]2C(=O)N1c1ccc(CNc2cccc3cccnc23)cc1
inhibition [2]: 45%

SMILES: O=C1[C@@H]2[C@@H]3CC[C@@H](C3)[C@@H]2C(=O)N1[C@H]1CC[C@H](C(=O)Nc2cncc(O)c2)CC1
Activity (H9 [1]): Dose-dependent effect
Activity (H9 [1]; record 2): 61%
inhibition [2]: 86%
IC50 [3]: 152 nM

SMILES: O=C(Nc1cccc2cccnc12)c1ccc(N2C(=O)[C@@H]3[C@H](C2=O)[C@@H]2C=C[C@H]3CC2)cc1
inhibition [2]: 83%
IC50 [3]: 412 nM

SMILES: Cc1cc(/C=C/c2ccc3cc(N(C)C)ccc3[n+]2C)c(C)n1-c1ccccc1
Activity (HEK-293T [7]): Toxic

SMILES: O=C1c2ccccc2-c2cccc(NC(=O)[C@H]3CC[C@H](N4C(=O)[C@@H]5[C@@H]6CC[C@@H](C6)[C@@H]5C4=O)CC3)c21
Activity (H9 [1]): Dose-dependent effect
Activity (H9 [1]; record 2): 104%
inhibition [2]: 88%
IC50 [3]: 194 nM

SMILES: O=C(Nc1cccc2ccccc12)c1ccc(N2C(=O)[C@@H]3[C@@H]4CC[C@@H](C4)[C@@H]3C2=O)cc1
Activity (H9 [1]): 8%
inhibition [2]: 41%
IC50 [3]: 1590 nM

SMILES: CN(C)c1ccc(NC(=O)c2ccc(N3C(=O)[C@@H]4[C@@H]5CC[C@@H](C5)[C@@H]4C3=O)cc2)cc1
inhibition [2]: 25%

SMILES: O=C1[C@@H]2[C@@H]3CC[C@@H](C3)[C@@H]2C(=O)N1[C@H]1CC[C@H](C(=O)Nc2cccc3ncccc23)CC1
inhibition [2]: 68%
IC50 [3]: 604 nM

SMILES: O=C(Nc1cccc2cccnc12)c1ccc(N2C(=O)[C@@H]3[C@H](C2=O)[C@@H]2C=C[C@H]3C2)cc1
Stability [4]: Stable
Activity (HEK-293T [7]): Non-toxic
Activity (H9 [1]): Dose-dependent effect
inhibition (HEK-293T [6]): < 20%

SMILES: CC1[C@H]2CC[C@@H]1[C@@H]1C(=O)N(c3ccc(C(=O)Nc4cccc5cccnc45)cc3)C(=O)[C@@H]12 (some centres not stated)
inhibition [2]: 76%
IC50 [3]: 1180 nM

SMILES: O=C1[C@@H]2[C@@H]3CC[C@@H](C3)[C@@H]2C(=O)N1c1ccc2c(c1)C(=O)N(c1cccc3cccnc13)C2=O
inhibition [2]: 15%

More lines, main results first:

IC50 [3]: 55 nM
SMILES: O=C1[C@@H]2[C@@H]3CC[C@@H](C3)[C@@H]2C(=O)N1[C@H]1CC[C@H](C(=O)Nc2cncc3ccccc23)CC1
Activity (H9 [1]): Dose-dependent effect
Activity (H9 [1]; record 2): 119%
inhibition [2]: 89%

IC50 [3]: 23 nM
SMILES: CC(=O)c1ccccc1NC(=O)[C@H]1CC[C@@H](N2C(=O)[C@@H]3[C@@H]4CC[C@@H](C4)[C@@H]3C2=O)CC1
Activity (H9 [1]): Dose-dependent effect
Activity (H9 [1]; record 2): 72%
inhibition [2]: 91%

Stability [4]: Stable
IC50 [3]: 6 nM
SMILES: CC(=O)c1ccccc1NC(=O)[C@H]1CC[C@H](N2C(=O)[C@@H]3[C@@H]4CC[C@@H](C4)[C@@H]3C2=O)CC1
Activity (H9 [5]): Active
Activity (H9 [1]): 78%
inhibition [2]: 91%
inhibition (HEK-293T [6]): < 20%

IC50 [3]: 80 nM
SMILES: O=C1[C@@H]2[C@@H]3CC[C@@H](C3)[C@@H]2C(=O)N1[C@H]1CC[C@H](C(=O)Nc2ccncc2)CC1
Activity (H9 [1]): 3%
inhibition [2]: 84%

IC50 [3]: 4 nM
SMILES: O=C1[C@@H]2[C@@H]3CC[C@@H](C3)[C@@H]2C(=O)N1[C@H]1CC[C@H](C(=O)Nc2cccc3cccnc23)CC1
Activity (H9 [5]): Active
Activity (H9 [1]): 145%
inhibition [2]: 89%
inhibition (HEK-293T [6]): < 20%

IC50 [3]: 37 nM
SMILES: COc1cc(Br)ccc1NC(=O)[C@H]1CC[C@H](N2C(=O)[C@@H]3[C@@H]4CC[C@@H](C4)[C@@H]3C2=O)CC1
Activity (H9 [1]): Dose-dependent effect
Activity (H9 [1]; record 2): 20%
inhibition [2]: 82%
inhibition (HEK-293T [6]): < 20%

IC50 [3]: 109 nM
SMILES: O=C1[C@@H]2[C@@H]3CC[C@@H](C3)[C@@H]2C(=O)N1[C@H]1CC[C@H](C(=O)Nc2ccccn2)CC1
Activity (H9 [1]): 3%
inhibition [2]: 82%

IC50 [3]: 7 nM
SMILES: O=C1CCCc2cccc(NC(=O)[C@H]3CC[C@H](N4C(=O)[C@@H]5[C@@H]6CC[C@@H](C6)[C@@H]5C4=O)CC3)c21
Activity (H9 [5]): Active
Activity (H9 [1]): 176%
inhibition [2]: 92%
inhibition (HEK-293T [6]): < 20%

Stability [4]: Stable
IC50 [3]: 120 nM
SMILES: O=C1[C@@H]2[C@@H]3CC[C@@H](C3)[C@@H]2C(=O)N1[C@H]1CC[C@H](C(=O)Nc2cccnc2)CC1
Activity (H9 [1]): 15%
inhibition [2]: 89%
inhibition (HEK-293T [6]): < 20%

IC50 [3]: 57 nM
SMILES: O=C1[C@@H]2[C@@H]3CC[C@@H](C3)[C@@H]2C(=O)N1[C@H]1CC[C@@H](C(=O)Nc2cccc3cccnc23)CC1
Activity (H9 [1]): Dose-dependent effect
Activity (H9 [1]; record 2): 65%
inhibition [2]: 90%

IC50 [3]: 7 nM
SMILES: CC(=O)c1ncccc1NC(=O)[C@H]1CC[C@H](N2C(=O)[C@@H]3[C@@H]4CC[C@@H](C4)[C@@H]3C2=O)CC1
Activity (H9 [5]): Active
Activity (H9 [1]): 145%
inhibition [2]: 79%
inhibition (HEK-293T [6]): < 20%

IC50 [3]: 109 nM
SMILES: O=C1[C@@H]2[C@@H]3CC[C@@H](C3)[C@@H]2C(=O)N1[C@H]1CC[C@H](C(=O)Nc2ccnc3ccccc23)CC1
inhibition [2]: 90%

IC50 [3]: 95 nM
SMILES: O=C1[C@@H]2[C@@H]3CC[C@@H](C3)[C@@H]2C(=O)N1[C@H]1CC[C@H](C(=O)Nc2nccc3ccccc23)CC1
Activity (H9 [1]): Dose-dependent effect
Activity (H9 [1]; record 2): 84%
inhibition [2]: 88%

IC50 [3]: 67 nM
SMILES: COC(=O)c1ccccc1NC(=O)[C@H]1CC[C@H](N2C(=O)[C@@H]3[C@@H]4CC[C@@H](C4)[C@@H]3C2=O)CC1
Activity (H9 [1]): Dose-dependent effect
Activity (H9 [1]; record 2): 38%
inhibition [2]: 86%

IC50 [3]: 24 nM
SMILES: O=C(Nc1cccc2cccnc12)c1ccc(N2C(=O)[C@@H]3[C@@H]4CC[C@@H](C4)[C@@H]3C2=O)cc1
Activity (H9 [1]): Dose-dependent effect
Activity (H9 [1]; record 2): 75%
inhibition [2]: 93%
